# Screening results as filed in PubChem.
# The list is not random: actives were taken first. Their share in the collection is about 1.6%.
# dFosB activator: mouse delta FosB homodimer activation; P13346; purified delta FosB, TAMRA-CDK5 oligo fluorescence polarization; percent of positive-control signal above neutral wells; actives 0.99% (n = 340,000); AID 493131; activation, % at 25 µM;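 active = mean activation above about 17%, with every replicate also reaching it, limit read from the data, passing the limit was not always enough; inconclusive = only one of the two conditions met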
# Target sequence (P13346 whole entry, looked up): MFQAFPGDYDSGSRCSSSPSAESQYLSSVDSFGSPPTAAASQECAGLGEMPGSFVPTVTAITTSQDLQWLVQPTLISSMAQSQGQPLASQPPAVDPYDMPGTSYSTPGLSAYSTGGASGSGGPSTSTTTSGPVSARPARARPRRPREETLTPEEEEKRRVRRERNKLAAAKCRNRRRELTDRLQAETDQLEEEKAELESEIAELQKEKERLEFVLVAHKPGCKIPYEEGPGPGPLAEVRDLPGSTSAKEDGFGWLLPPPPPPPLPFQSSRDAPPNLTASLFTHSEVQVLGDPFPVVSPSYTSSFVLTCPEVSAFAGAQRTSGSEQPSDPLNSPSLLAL
# RAD54 branch: RAD54 (human) branch migration inhibition | Q92698 | RAD54 Holliday junction branch migration, FAM/BHQ fluorescence | inhibition, % at 10.4 µM | actives 0.14% (n = 360,000);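 active = mean normalized replicate activity at least 40 and at least half of replicates scoring 40 or more; inconclusive = only one of the two criteria met; inactive = mean below 40 and under half of replicates reaching 40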;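 also: 0% = median of neutral control wells and 100% = median of positive control wells; inhibitors cause a drop in the FAM fluorescence signal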
# SR-BI uptake up: activators of SR-BI mediated HDL lipid uptake. actives 0.096% (n = 320,000). CHO ldlA[mSR-BI] cells, DiI-HDL uptake fluorescence, 3 h; 100 = double the neutral-control signal. activation, % at 12.5 µM;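 active = mean replicate activation of at least 60% and every replicate at or above 60%; inconclusive = mean or all-replicate condition met, but not both; inactive = mean below 60% and not all replicates reaching 60%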;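 also: 0% = median plate neutral-control signal and 100% = twice that signal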
#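 Material: SR-BI-overexpressing, LDLR-lacking CHO cells; schedule: compound exposure 3 h, 37 °C; reagent: DiI-labelled HDL at 10 µg/mL final; technique: bottom-read fluorescence, 550/595 nm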
# PvdQ inh: blocks Pseudomonas aeruginosa PvdQ acylase activity; actives 0.063% (n = 340,000); purified PvdQ acylase, fluorescence plate reader; inhibition, % at 10 µM; AID 488965; in the data active = inhibition above about 30%, passing the limit was not always enough; inconclusive = no clear call, values can overlap the other calls;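 also: 0% = vehicle neutral wells and 100% = reference inhibitor wells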
# SR-BI HDL uptake: inhibitors of mouse SR-BI mediated HDL lipid uptake | Q61009 | ldlA[mSR-BI] CHO cells, DiI-HDL uptake fluorescence, 3 h | inhibition, % at 12.5 µM | actives 0.96% (n = 320,000) | AID 488896;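 active = mean replicate inhibition of at least 70% and a set share of replicates each scoring 70 or more; inconclusive = meets just one of the two criteria; inactive = fails both criteria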;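 also: 0% = median of neutral control wells and 100% = median of positive control wells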
# S100A4 MyoIIA: inhibitors of human S100A4 binding to myosin IIA peptide. P26447. S100A4/TAMRA-MyoIIA peptide fluorescence polarization. inhibition, % at 10.7 µM. actives 0.14% (n = 360,000);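 active = mean inhibition of at least 70% across replicates, with every replicate also reaching that level; inconclusive = mean inhibition reaches 70% but some replicates fall short; inactive = mean inhibition below 70%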
# Target sequence (P26447 whole entry, looked up): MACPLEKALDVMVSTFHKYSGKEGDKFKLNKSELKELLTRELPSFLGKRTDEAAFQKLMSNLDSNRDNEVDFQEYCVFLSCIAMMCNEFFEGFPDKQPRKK
#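 Test system: S100A4 monomer protein. Medium: HEPES buffer with Ca2+, pH 7.2. Reagent: fluorescent myosin IIA peptide, 5 nM. Compound dosing: single-point compound testing. Timing: 5 min between mix addition and reading. Benchmarks: DMSO neutral and TFP positive wells.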
# An asterisk follows results filed as active; ? = inconclusive; · = no result given.
SMILES,dFosB activator,RAD54 branch,SR-BI uptake up,PvdQ inh,SR-BI HDL uptake,S100A4 MyoIIA
Cc1c2cc(O)c(=O)cc-2oc2cc(O)c(O)cc12,-249.9,-330.3,-1.0,-13.3,1.0,180.1*
Oc1ccc(Br)cc1/C=N/Nc1ncc(-c2ccccc2)cn1,30.1*,·,-12.3,-9.7,12.3,0.2
Cc1noc(C)c1NC(=O)Nc1ccc2c(c1)C(=O)N([C@H](C)CO)C[C@H](C)[C@@H](CN(C)C)O2,·,-4.6,·,·,·,4.8
NC(=O)NCCC1=CCCCC1,-2.6,4.8,93.5*,-2.8,-93.5,·
COc1ccc(/C=C2\Sc3ccc(C(=O)NCCN4CCCCCC4)cc3N(C)C2=O)cc1,26.5*,6.5,-42.4,-6.8,42.4,-5.4
CO[C@@H]1CN(C)C(=O)c2ccc(NC(=O)Nc3cccc(Cl)c3)cc2OC[C@H](C)N(C(=O)Nc2c(C)noc2C)C[C@@H]1C,·,4.0,·,·,·,-12.0
COc1cc(OC)cc(C(=O)Nc2cccc(NC(C)=O)c2)c1,-5.7,-2.9,-25.4,6.7,25.4,·
O=C(CSc1nn(-c2ccc(Cl)cc2)c(=S)s1)N1CCN(C(=O)c2ccco2)CC1,-3.3,-2.1,-84.4,9.1,84.4*,·
NC(N)=NC(=O)c1nc(Cl)c(N)nc1N,4.0,25.5,1.0,-5.1,-1.0,-6.6
C[C@@H]1CCCCO[C@@H](CN(C)C(=O)c2ccccc2)[C@@H](C)CN([C@H](C)CO)C(=O)c2cc(NC(=O)CCC(F)(F)F)ccc2O1,·,5.6,·,·,·,7.7
C[C@H]1CN([C@@H](C)CO)C(=O)c2cc(N(C)C)ccc2O[C@@H]1CN(C)Cc1ccc(-c2ccccc2)cc1,·,-16.1,·,·,·,-2.7
O=C(Nc1cccc(-c2nc3ccccc3s2)c1)c1cc(-n2cnnc2)ccc1Cl,-5.5,-10.1,-67.7,2.2,67.7,·
C[C@@H]1CCCCO[C@@H](CN(C)S(=O)(=O)c2cn(C)cn2)[C@H](C)CN([C@@H](C)CO)C(=O)c2cc(NC(=O)C3CCCCC3)ccc2O1,·,0.0,·,·,·,115.7*
COc1ccc(NC(=O)N(C)C[C@@H]2OCCCC[C@@H](C)Oc3ccc(NS(=O)(=O)c4ccc(F)cc4)cc3C(=O)N([C@H](C)CO)C[C@@H]2C)cc1,·,-6.1,·,·,·,-0.9
COc1cccc(S(=O)(=O)N[C@H]2CC[C@@H](CC(=O)NCc3ccccc3)O[C@@H]2CO)c1,·,-2.6,·,·,·,2.2
CC(=O)NC(CC(=O)NCCc1ccccc1)c1ccccc1 (centres undefined),-8.2,4.9,50.9,-9.6,-50.9,-2.0
COc1ccccc1N1CCN(C(=O)CN2C(=O)c3cccc4cccc(c34)C2=O)CC1,-6.0,4.6,-23.4,-12.1,23.4,0.3
C[C@@H]1CCCCO[C@H](CN(C)Cc2ccncc2)[C@@H](C)CN([C@@H](C)CO)C(=O)c2cc(NS(C)(=O)=O)ccc2O1,·,4.1,·,·,·,-15.5
Cc1noc(C)c1NC(=O)N(C)C[C@H]1Oc2c(NC(=O)CCCCCC(=O)Nc3ccccc3N)cccc2C(=O)N([C@@H](C)CO)C[C@H]1C,·,·,·,·,·,76.3*
O=C(C[C@@H]1CC[C@@H]2[C@H](COC[C@@H](O)CN2CC2CCCCC2)O1)NCC1CC1,·,-9.9,·,·,·,1.0
Nc1ccc(C(=O)N/N=C\c2cc(N=Nc3cccc4ccccc34)ccc2O)cc1,4.1,4.2,-122.3,-5.3,122.2*,·
CC(C)OC(=O)Nc1ccc2c(c1)N(C(=O)CCN1CCN(CCO)CC1)c1ccccc1CC2,-4.7,4.7,6.5,7.1,-6.5,0.2
Cc1ccc(/C=C2\SC(=S)N(CCC(=O)NNC(=O)c3cccc(O)c3)C2=O)cc1,?,-5.6,-11.8,-3.4,11.8,0.8
CN(C)c1ccc(-c2nc3ccccn3c2/N=C/c2ccc(Br)cc2)cc1,-4.7,·,-100.9,-6.7,100.9*,-0.2
O=C(C[C@H]1C=C[C@H](NC(=O)c2ccc(F)cc2)[C@H](CO)O1)NCc1ccncn1,·,-8.8,·,·,·,116.4*
SMILES,dFosB activator,RAD54 branch,SR-BI uptake up,PvdQ inh,SR-BI HDL uptake,S100A4 MyoIIA
CCC(=O)N1CC2(C1)[C@@H](c1ccccc1)[C@@H](CO)N2Cc1cc(F)ccc1F,·,·,·,·,·,12.1
Cc1cccc(NC(=O)Cn2cnc3c(cnn3-c3ccc(F)cc3)c2=O)c1C,48.5*,6.5,0.2,1.3,-0.2,-2.5
Cc1cc(C)c(O)c(-c2cc(C(=O)Nc3ccc(S(=O)(=O)N4CCOCC4)cc3)[nH]n2)c1,23.1*,2.6,-33.4,-6.5,33.4,·
O=C(N[C@H]1CC[C@@H](CC(=O)N2CCCCC2)O[C@H]1CO)c1ccc2c(c1)OCO2,·,-5.7,·,·,·,0.5
CCOC(=O)c1sc(NC(=O)c2c(C)nn(Cc3ccccc3)c2C)cc1C,-17.7,4.7,-81.7,-8.8,81.7*,·
O=C(C1CCN(c2ncnc3c2nc2n3CCCCC2)CC1)N1CCN(c2ccccc2F)CC1,-3.5,11.6,-29.5,-11.9,29.5,6.4
Cc1ccc(Nc2nc(N)nc(-c3oc4ccccc4c3C)n2)cc1,76.5*,·,-13.3,-3.4,13.3,·
Nc1ccc(Nc2nc(-c3cccs3)cs2)cc1,-0.6,·,-99.9,-8.1,99.9*,-2.1
Cc1ccc2nc(NC(=O)C3CCN(S(=O)(=O)c4cccs4)CC3)sc2c1,32.7*,-1.8,-22.6,-14.7,22.6,·
COc1ccc(O)c(/C=N/NC(=O)c2c(C)nnn2-c2nonc2N)c1,47.4*,·,-100.6,7.0,100.6*,-4.9
Cc1ccc(-c2nc(Nc3cccc(O)c3)c3ccccc3n2)cc1,22.0*,14.4,-69.0,-15.3,69.0,-3.2
CCCOc1ccc(NC(=O)C2CC(=O)N/C(=N/N=C(C)/C=C/c3ccc(N(C)C)cc3)S2)cc1 (centres undefined),-10.2,0.6,-82.2,-2.5,82.2*,·
COc1ccc(-c2[nH]c(-c3ccc(C)cc3)nc2SCC(=O)NC2CCCC2)cc1,-8.5,2.2,-80.1,-10.2,80.1*,-3.2
COc1ccc(NC(=O)N2[C@@H]3CNC[C@H]2C3c2ccc(-c3ccc(F)cc3)cc2)cc1 (some centres undefined),·,·,·,·,·,0.7
COC(=O)c1cc(-c2ccc(Br)cc2)on1,-0.8,-1.5,19.0,92.4*,-19.0,1.8
CC1NC2(C(=O)N(Cc3ccccc3)c3ccccc32)C2C(=O)N(c3ccccc3)C(=O)C12 (centres undefined),-6.5,-2.3,12.4,-7.6,-12.4,85.6*
COc1ccc(-c2cc(C(=O)N3CCCCCC3)c3ccccc3n2)cc1,-4.9,·,-75.2,-12.4,75.2*,1.4
COc1ccc(S(=O)(=O)N2CCOCC2)cc1OC,-3.1,·,11.8,-14.5,-11.8,·
